Test results reported in ChEMBL document CHEMBL4033790, “Design and Synthesis of Novel Deuterated Ligands Functionally Selective for the γ-Aminobutyric Acid Type A Receptor (GABAAR) α6 Subtype with Improved Metabolic Stability and Enhanced Bioavailability” (J Med Chem, 2018).
In brackets after ≈: the same amount, converted by molar mass. Activity calls are given as the source filed them. The rule behind the calls is not given here.

Key:
[1] = Terminal elimination half-life in Wistar rat brain at 2 mg/kg, iv administered as single dose by HPLC-MS/MS analysis; type: ADME, organism-based; settings: read-out: beta t1/2 (converted)
Method in brief: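 Male Wistar rats (250-350 g) received a single 2 mg/kg dose, nanoemulsion formulation, by oral gavage or IV. Three rats per time point (5, 30, 120, 480, 1440 min); plasma and brain collected. Compound extracted by solid-phase extraction and quantified by HPLC-MS/MS. Absolute oral bioavailability was calculated from plasma AUC after the two routes.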

[2] = test system: Mus musculus; test: Hyperlocomotor activity in C57BL/6 mouse assessed as total distance travelled at 3 to 10 mg/kg, ip after 60 mins in presence of diazepam; type: ADME, organism-based; settings: in vivo, 1 h
[3] = test system: Rattus norvegicus; test: Toxicity in Wistar rat assessed as total distance traveled at 10 mg/kg, ip administered for 45 mins by cued water-maze method (reference value: 8.04 +/- 1.16 meter); type: organism-based; settings: in vivo, 0.75 h
[4] = Drug metabolism in human liver microsomes assessed as CYP450 mediated-O-demethylated 7-hydroxy-2-(4-hydroxyphenyl)-2H-pyrazolo[4,3-c]quinolin-3(5H)-one metabolite formation after 60 mins by LC-MS analysis; type: ADME; settings: 1 h
Method in brief: (§1)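 The 60-min samples from the human or mouse liver microsome incubations (10 µM compound, 0.5 mg/mL protein, NADPH regenerating system, 37 °C, pH 7.4) were run on LC-MS in SIM mode with dual ESI/APCI ionization. The method was calibrated to each component's retention time and mass, and the peak intensities of the parent and O-demethylated metabolites were measured.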

[5] = test system: Rattus norvegicus; test: Toxicity in Wistar rat assessed as closed arm entries at 10 mg/kg, ip administered for 45 mins measured for 5 min by elevated plus maze apparatus method (reference value: 3.63 +/- 0.42); type: organism-based; settings: in vivo
[6] = test system: Rattus norvegicus; test: Toxicity in Wistar rat assessed as total distance traveled at 10 mg/kg, ip administered for 45 mins measured for 5 min by elevated plus maze method (reference value: 6.71 +/- 0.56 meter); type: organism-based; settings: in vivo
[7] = Drug metabolism in human liver microsomes assessed as CYP450 mediated-O-demethylated 2-(4-hydroxyphenyl)-7-methoxy-2H-pyrazolo[4,3-c]quinolin-3(5H)-one metabolite formation after 60 mins by LC-MS analysis; type: ADME; settings: 1 h; method in brief: as §1
[8] = AUC (0 to 24 hrs) in Wistar rat plasma at 2 mg/kg, iv administered as single dose by HPLC-MS/MS analysis; type: ADME, organism-based; parameters: dose 2 mg/kg, time < 24 hr, route intravenous
[9] = test system: HEK-293T; test: Cytotoxicity against HEK293T cells assessed as reduction in cell viability up to 400 uM after 48 hrs by CellTiter-Glo assay; type: cell-based; settings: human
Method in brief: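 HEK293T and HepG2 cells grown in high-glucose DMEM with non-essential amino acids, 10 mM HEPES, penicillin/streptomycin and 10% heat-inactivated FBS. Cells were harvested with trypsin and plated; compound was pin-transferred 3 h later. Incubation was 48 h, then CellTiter-Glo luminescence was read. Controls were DMSO (negative) and a cytotoxic aminoketone (positive). Quadruplicates, three independent runs, normalized to controls, nonlinear regression.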

[10] = Cmax in Wistar rat brain at 10 mg/kg, ip administered as single dose measured at 5 to 720 mins post dose by HPLC-MS/MS analysis; type: ADME, organism-based; parameters: dose 10 mg/kg, route intraperitoneal
Method in brief: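 Male Wistar rats (250-350 g) given a single 10 mg/kg i.p. dose of a 5 mg/ml suspension in 85% distilled water, 14% propylene glycol, 1% Tween 80. Three rats per time point (5, 20, 60, 180, 720 min). Blood and brain were collected after sacrifice. Drug was recovered by solid phase extraction and quantified by HPLC-MS/MS.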

[11] = test system: Brain; test: Unbound AUC in Wistar rat brain at 10 mg/kg, ip administered as single dose measured at 5 to 720 mins post dose by HPLC-MS/MS analysis; type: ADME, organism-based; settings: in vivo
Method in brief: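 Free fraction in rat plasma and brain tissue was measured in vitro by rapid equilibrium dialysis. Exposure came from male Wistar rats (250-350 g) given a single 10 mg/kg IP dose, as a 5 mg/ml suspension in 85% water, 14% propylene glycol and 1% Tween 80. Three rats per time point (5–720 min); brain analysed by HPLC-MS/MS after solid-phase extraction.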

[12] = Cmax in Wistar rat brain at 2 mg/kg, iv administered as single dose measured at 5 to 1440 mins post dose by HPLC-MS/MS analysis; type: ADME, organism-based; parameters: dose 2 mg/kg, route intravenous
Method in brief: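 Absolute oral bioavailability study in Wistar rats: single 2 mg/kg dose by oral gavage or IV, using nanoemulsion formulations. Three rats per time point (5, 30, 120, 480, 1440 min). Plasma and brain were extracted by solid phase extraction and levels measured by HPLC-MS/MS. Bioavailability was calculated from plasma AUC for the two routes.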

[13] = Solubility of the compound in 0.01M HCl at pH 2 after 2 hrs by LC-MS analysis; type: physicochemical; settings: buffer, pH 2, 2 h
Method in brief: (§2)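 10 mg compound dissolved in 2 mL DMAC; 10 μL of this added to 2 mL DI water (pH 7, sonicated) or 2 mL 0.01 M aq HCl (pH 2), held 2 h at 37 °C. Filtered through 0.45 micron filter, then quantified by LC-MS in SIM mode against calibration curves of standards in DMAC (n = 5); n=3.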

[14] = species on record: Rattus norvegicus; test: Displacement of [3H]-flunitrazepam from rat brain GABA-A receptor benzodiazepine site […] at 10 uM after 60 to 90 mins by scintillation counting
[15] = target: GABA-A receptor; alpha-6/beta-3/gamma-2 (Homo sapiens) (UniProt P18507+P28472+Q16445); test: Positive allosteric modulation of GABA-A receptor alpha6beta3gamma2 (unknown origin) expressed in Xenopus laevis oocytes assessed as potentiation of EC3 GABA induced currents at 30 uM at -60 mV holding potential by electrophysiological method relative to GABA; type: cell-based
Method in brief: (§3)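 Stage 5–6 defolliculated Xenopus oocytes were injected with 2.5 ng total mRNA per oocyte: α1, α2, α3 or α5 with β3 and γ2 at 1:1:5, and α4 or α6 with β3 and γ2 at 3:1:5. Oocytes were kept ≥36 h at 18 °C in NDE medium before recording. Compounds were co-applied with GABA titrated to EC3-5 for each oocyte. Curves were fitted with the Hill equation; mean ± SEM from ≥3 oocytes across two batches.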

[16] = Aqueous solubility of the compound in DI water at pH 7 after 2 hrs by LC-MS analysis; type: physicochemical; settings: buffer, pH 7, 2 h; method in brief: as §2
[17] = target: GABA-A receptor; alpha-3/beta-3/gamma-2 (Homo sapiens) (UniProt P18507+P28472+P34903); test: Positive allosteric modulation of GABA-A receptor alpha3beta3gamma2 (unknown origin) expressed in Xenopus laevis oocytes assessed as potentiation of EC3 GABA induced currents up to 1 uM at -60 mV holding potential by electrophysiological method relative to GABA; type: cell-based; method in brief: as §3
[18] = target: GABA-A receptor; alpha-2/beta-3/gamma-2 (Homo sapiens) (UniProt P18507+P28472+P47869); test: Positive allosteric modulation of GABA-A receptor alpha2beta3gamma2 (unknown origin) expressed in Xenopus laevis oocytes assessed as potentiation of EC3 GABA induced currents up to 1 uM at -60 mV holding potential by electrophysiological method relative to GABA; type: cell-based; method in brief: as §3

In the case of [2H]C([2H])([2H])Oc1ccc(-n2nc3c4ccc(OC)cc4[nH]cc-3c2=O)cc1, the half-life [1] is reported as 4.34 h, the Activity [2] is reported as “Toxic” and the Activity [3] is reported as 11.01 m. The Drug metabolism [4] was “Metabolite_Detected”, the Activity [5] was 2.63 and the Activity [6] was 5.84 m. The Drug metabolism [7] was “Metabolite_Detected”, the AUC(0-t) at 24 h [8] was 3000 ng·h/mL and the Activity [9] was “Non-Toxic”. It also gave a Cmax [10] of 587 ng/g, a fAUC [11] of 651.72 ng·h/g and a Cmax [12] of 71.9 ng/g.

With COc1ccc(-n2nc3c4ccc(OC)cc4[nH]cc-3c2=O)cc1 the half-life [1] was 10.9 h, the solubility [13] was 27.8 µM (≈ 8.93 µg/mL) and the inhibition [14] was “Active”. The Activity [15] was 900%, the Activity ([15]; tested as the 2H-labelled form) was “inactive” and the AUC(0-t) at 24 h [8] was 1890 ng·h/mL. It also gave a solubility [16] of 24.3 µM (≈ 7.81 µg/mL), an Activity [17] of less than 0% and a Cmax [10] of 352 ng/g. It also gave an Activity [18] of less than 0% and a Cmax [12] of 84.5 ng/g.
